Data on 98 molecules can be found in ChEMBL document CHEMBL4513216, “Probing the Open Global Health Chemical Diversity Library for Multistage-Active Starting Points for Next-Generation Antimalarials” (ACS Infect Dis, 2020).

The structures appear in SMILES notation.

The data set is described as follows: Toxicity liver stage against HepG2, at 10uM. In kind it is cell-based. Details: test concentration 10 uM, cell line HepG2-A16-CD81EGFP. The note with it: human, HepG2-A16-CD81EGFP cells; read-out: INHIBITION
The essentials: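 Uninfected HepG2-A16-CD81EGFP cells, 3 × 10^3 per well, 1536-well, plated on prespotted compound at 10 μM final, parasite-free screening media added to match infected plates; puromycin 10 μM positive, DMSO 0.5% negative; run in parallel with 48 h PbLuc assay at 37 °C, 5% CO2; viability by CellTiter-Glo luminescence, normalized to controls.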
For the molecule `COc1cccc(CN2CCN3C(=O)NC[C@H]3C2)n1`, the cytotoxicity at 10 µM was -1.45%.

Turning to `CCCc1nnc(SCc2cc(=O)n3c4c(sc3n2)CCCC4)[nH]1`, the cytotoxicity at 10 µM was -1.05%.

In the case of `CC(C)CNc1c(NCc2ccco2)c(=O)c1=O`, the cytotoxicity at 10 µM is -10.6%.

As to `Cc1nc2sc(C(=O)N3CCNC(=O)C3)c(C)c2c(=O)[nH]1`, the cytotoxicity at 10 µM was determined as 4.13%.

As for `O=C(Nc1cccs1)N1CC(c2nc(C3CC3)no2)C1`, the cytotoxicity at 10 µM is -0.921%.

As for `Cn1cnc(C(=O)N2CC3(CCN(S(=O)(=O)c4ccccc4)C3)C2)c1`, the cytotoxicity at 10 µM turned out to be 3.8%.

Take `CN(C)C(=O)N1CCC2(CC(=O)N(c3ccc4c(c3)OCO4)C2)C1` (stereo not drawn): the cytotoxicity at 10 µM amounted to 8.04%.

Regarding `O=C(Nc1ccccc1)C1=NOC2(CCCNC2)C1` (stereo not drawn), the cytotoxicity at 10 µM is 1.02%.

For `Cc1noc(C2CCC3(CCN(C(=O)c4cnccn4)CC3)O2)n1` (stereo not drawn), the cytotoxicity at 10 µM came out at 7.19%.

With `COCC(=O)N1CCC2(COCc3c(C)nc(N(C)C)nc32)C1` (stereo not drawn), the cytotoxicity at 10 µM was determined as 9.09%.

`O=C(NCC1CCCO1)c1nc2c(s1)CCCN2c1ncccn1` (stereo not drawn): the cytotoxicity at 10 µM was -5.17%.

As for `Cc1ccc2c(ccn2CCC(=O)NC[C@@H]2CCCN3CCCC[C@H]23)c1`, the cytotoxicity at 10 µM stood at 2.29%.

For the molecule `CC1=Nc2c(c(=O)[nH]n2C(C)C)C(c2ccc(F)c(F)c2)S1` (stereo not drawn), the cytotoxicity at 10 µM was -5%.

For the molecule `COc1ccc(S(=O)(=O)N2CCC(S(C)(=O)=O)CC2)cc1C`, the cytotoxicity at 10 µM came to 2.4%.

For the molecule `CCN1C(=O)CCCC12CCCN(C(=O)c1conc1C)C2` (stereo not drawn), the cytotoxicity at 10 µM stood at 4.57%.

With `CC(=O)N[C@@H]1CN(C(=O)c2cccc(C(F)(F)F)c2)C[C@H]1O`, the cytotoxicity at 10 µM came to 1.9%.

As for `CNc1ccc(C2CN(c3cc(C)nc(N)n3)CCO2)nc1` (stereo not drawn), the cytotoxicity at 10 µM was 4.72%.

In the case of `CCc1nnc(Nc2cc(C)nc(C3CN(C(C)=O)CCO3)c2)s1` (stereo not drawn), the cytotoxicity at 10 µM stood at 4.74%.

With `CCCC(=O)N1CCCC1(C)c1nc(C)no1` (stereo not drawn), the cytotoxicity at 10 µM came to 0.79%.

Regarding `CNC(=O)C1CN(Cc2cc(C)on2)CCN(C2CCOCC2)C1` (stereo not drawn), the cytotoxicity at 10 µM is 9.81%.

As to `CNC(=O)c1ccc(C2CN(CC(=O)N(C)C)CCO2)nc1` (stereo not drawn), the cytotoxicity at 10 µM turned out to be 7.15%.

Regarding `Cc1ccn(CCNC(=O)C2(C)CC(c3ccccc3)=NO2)n1` (stereo not drawn), the cytotoxicity at 10 µM came to 8.46%.

Take `COCCN1CCCC1(C)c1nc(C)cc(N)n1` (stereo not drawn): the cytotoxicity at 10 µM is -3.73%.

With `C[C@]1(O)CCN(Cc2ncccc2F)C[C@@H]1Oc1cccc(F)c1`, the cytotoxicity at 10 µM was -1.37%.

`Cc1cccnc1Nc1nccc(C2CN(CC(N)=O)C2)n1`: the cytotoxicity at 10 µM was -34.3%.

On to `CC(=O)N1CCCC(c2ccc(N3CCOCC3)cn2)C1` (stereo not drawn), for which the cytotoxicity at 10 µM was -18.9%.

Consider `CC(C)(C)C(=O)N1CCC(n2nc(-c3ccco3)ccc2=O)CC1`, for which the cytotoxicity at 10 µM is -15.4%.

As to `CC(C)(C)OC(=O)N1CCN(c2nnc(Br)s2)CC1`, the cytotoxicity at 10 µM is 10.8%.

In the case of `O=C(c1ccco1)N(c1ccc(F)cn1)C1CCOCC1`, the cytotoxicity at 10 µM was -19.8%.

Consider `O=C(COC1CCCCC1)Nc1ccn(CCc2ccncc2)n1`, for which the cytotoxicity at 10 µM was -3.87%.

As to `Clc1ccc(N2CCN(CCCN3CCCCC3)CC2)nc1`, the cytotoxicity at 10 µM came to 0.563%.

Consider `O=C1COc2cc(C(=O)N3CCCC(n4ccnc4)C3)ccc2N1` (stereo not drawn), for which the cytotoxicity at 10 µM worked out at 1.75%.

As to `CC1CN(C(=O)Nc2cc(C(F)(F)F)c[nH]c2=O)CCO1` (stereo not drawn), the cytotoxicity at 10 µM turned out to be 3.44%.

Turning to `CCN(CC)C1CCN(C(=O)NCc2cccc(NC(C)=O)c2)C1` (stereo not drawn), the cytotoxicity at 10 µM was found to be 4.55%.

With `NC(=O)C1CCN(c2ccc3cc(Br)ccc3n2)C1` (stereo not drawn), the cytotoxicity at 10 µM stood at 7.87%.

Consider `CC1COc2ccccc2N1C(=O)c1ccnc(-n2cncn2)c1` (stereo not drawn), for which the cytotoxicity at 10 µM came out at 12.5%.

`CCc1ccc(C(=O)N(CC(F)(F)F)C2CCCOC2)o1` (stereo not drawn): the cytotoxicity at 10 µM was -7.59%.

With `COc1cc(CN(C)C(=O)NCc2cccnc2OC)ccc1SC`, the cytotoxicity at 10 µM was -8.82%.

`Cc1ccc(CNC(C)c2nnc3n2CCCC3)o1` (stereo not drawn): the cytotoxicity at 10 µM is -7.17%.

For the molecule `O=C(NCc1nccn1CCc1ccccc1)NCC1(O)CCC1`, the cytotoxicity at 10 µM was -2.97%.

In the case of `CC1CN(C)c2ccccc2CN1C(=O)c1cscn1` (stereo not drawn), the cytotoxicity at 10 µM is -1.03%.

`Cc1ccc(CCC(C)NC2CCN(C(N)=O)CC2)cc1` (stereo not drawn): the cytotoxicity at 10 µM was -0.613%.

As for `O=C(COCC1CC1)NCC(c1ccccc1)N1CCc2sccc2C1` (stereo not drawn), the cytotoxicity at 10 µM turned out to be 16.6%.

For `Cc1cc(CNc2ccc3nc(C)sc3c2)no1`, the cytotoxicity at 10 µM was -5.2%.

Take `CN(C)c1cccc(CNC(=O)Nc2ccc3[nH]nnc3c2)n1`: the cytotoxicity at 10 µM stood at 3.15%.

As to `Cc1nc(CNC(C(=O)N2CCOCC2)c2ccccc2)cs1` (stereo not drawn), the cytotoxicity at 10 µM is 7.33%.

Take `COC(=O)N1CCCC(C(=O)N2CCCCC2)C1` (stereo not drawn): the cytotoxicity at 10 µM was -8.58%.

Turning to `Cc1cnn(CCCNC(=O)NCCS(=O)(=O)Nc2ccccc2)c1`, the cytotoxicity at 10 µM was found to be 1.07%.

Consider `Cc1ccccc1-c1cc(NC(=O)Cn2ccccc2=O)n(C)n1`, for which the cytotoxicity at 10 µM came out at 3.8%.

Consider `CC1COCCN1C(=O)NCCn1ccnc1` (stereo not drawn), for which the cytotoxicity at 10 µM was -50.4%.

For the molecule `CCNC(=O)C1CCCN(C(=O)Nc2cc(C#N)ccc2OCC)C1` (stereo not drawn), the cytotoxicity at 10 µM was -1.71%.

As for `CN(C)CCn1c(=O)oc2ccc(NC(=O)CC(C)(C)C)cc21`, the cytotoxicity at 10 µM was -2.28%.

In the case of `CCN(C)c1ccc(C(=O)N(CCOC)Cc2ccccn2)cc1`, the cytotoxicity at 10 µM is -3.96%.

Turning to `CN(C)c1ccc(C(=O)NCC2(O)CCOCC2)cc1`, the cytotoxicity at 10 µM is -3.34%.

Take `CC(NC(=O)C1=NN(C)C(=O)CC1)c1ccc(Cl)cc1Cl` (stereo not drawn): the cytotoxicity at 10 µM is -10.4%.

As for `CCc1ccc(CNC(=O)NC(C)CN2CCOCC2)s1` (stereo not drawn), the cytotoxicity at 10 µM is -1.84%.

Consider `NC(=O)c1ccc(CN2CCCC(N3CCCC3)C2)cc1` (stereo not drawn), for which the cytotoxicity at 10 µM was -3.63%.

Turning to `CC(C)CNC(=O)C1=NOC2(CCN(Cc3ccoc3)C2)C1` (stereo not drawn), the cytotoxicity at 10 µM is -3.42%.

In the case of `CC(C)n1cc(-c2nc3cc(S(=O)(=O)N4CCCC4)ccc3n2C)cn1`, the cytotoxicity at 10 µM stood at 1.12%.

Take `Cc1c[nH]c(CN2CCOC(c3ccc(F)cc3)C2)c(C)c1=O` (stereo not drawn): the cytotoxicity at 10 µM is -1.82%.

As for `COc1ccc2c(c1)OCC(CNC(=O)c1cc[nH]c1C)C2` (stereo not drawn), the cytotoxicity at 10 µM was found to be 3.34%.

Consider `Cc1cnc(CNC(=O)C2CCOc3ccccc3C2)cn1` (stereo not drawn), for which the cytotoxicity at 10 µM is -2.21%.

For the molecule `Cc1nc(N2CCCC(OCc3ccccn3)C2)c2c(C)noc2n1` (stereo not drawn), the cytotoxicity at 10 µM came out at 0.622%.

As for `CCc1ccc(CNC[C@H]2C[C@@H](CO)N(C)[C@H]2c2ccccc2F)o1`, the cytotoxicity at 10 µM is -3.09%.

For the molecule `CN1CCCCC1CCC(=O)NCCCn1ncc2ccccc21` (stereo not drawn), the cytotoxicity at 10 µM was -13.3%.

In the case of `CCCn1c(C)c(CC(=O)NCCNC(C)=O)c2c1CC(C)(C)CC2=O`, the cytotoxicity at 10 µM was 6.2%.

Take `Cc1oc(-c2ccoc2)nc1CN1CCC[C@H]1CO`: the cytotoxicity at 10 µM is -16.5%.

Turning to `CCCc1n[nH]cc1C(=O)NCC1COc2cc(OC)ccc2C1` (stereo not drawn), the cytotoxicity at 10 µM was -0.506%.

Turning to `CC(=O)NCCNC(=O)c1cc(COc2ccccc2)[nH]n1`, the cytotoxicity at 10 µM was -1.32%.

As to `CCc1cnc(NCC(CC)N2CCOCC2)nc1` (stereo not drawn), the cytotoxicity at 10 µM worked out at 12.8%.

Turning to `COc1ccccc1S(=O)(=O)N1CCC2(CC1)OCCCC2O` (stereo not drawn), the cytotoxicity at 10 µM is 0.0773%.

As to `CCN(CC)CC(=O)N(C)C(c1cccc(F)c1)c1ccccn1` (stereo not drawn), the cytotoxicity at 10 µM is -6.54%.

As to `CCN(Cc1ccc2c(c1)OCO2)S(=O)(=O)N(C)C(C)C`, the cytotoxicity at 10 µM was 8.55%.

On to `COC(=O)C(NC(=O)CCc1ccco1)c1cc(F)ccc1F` (stereo not drawn), for which the cytotoxicity at 10 µM is -0.448%.

As for `CN(Cc1cccs1)C(=O)CN1CCCC(Cn2cncn2)C1` (stereo not drawn), the cytotoxicity at 10 µM was -3.95%.

Turning to `CC(C(=O)N1CCCN(Cc2cscn2)CC1)N1CCOCC1` (stereo not drawn), the cytotoxicity at 10 µM was -11.4%.

As for `Cn1cc(C#N)c(=O)n(CC(O)c2ccccc2F)c1=O` (stereo not drawn), the cytotoxicity at 10 µM was -11%.

`O=C(NCCCOCC1CC1)Nc1ccc(-n2cncn2)c(F)c1`: the cytotoxicity at 10 µM was -0.132%.

`CCN(CC1COc2ccccc2O1)C(=O)CCn1cncn1` (stereo not drawn): the cytotoxicity at 10 µM was -9.21%.

With `Cc1nc(-c2ccsc2)ccc1C(=O)NC(C)CN1CCOCC1` (stereo not drawn), the cytotoxicity at 10 µM is -13.8%.

Take `Cc1ccccc1CN(C)C(=O)CN1CCOC(Cn2cccn2)C1` (stereo not drawn): the cytotoxicity at 10 µM was -5.1%.

For the molecule `Cc1cc(C)n(CC2CCCN2Cc2cscn2)n1` (stereo not drawn), the cytotoxicity at 10 µM was -7.65%.

`Cc1cccc(CC(=O)NCCCOC(C)C)c1`: the cytotoxicity at 10 µM is -2.25%.

For `CC(C)(O)CN1CCN(C(=O)c2cccnc2O)CC1`, the cytotoxicity at 10 µM was -21.7%.

On to `COCCN1CCC(CNC(=O)C2(c3cccc(C)c3)CC2)CC1`, for which the cytotoxicity at 10 µM is -1.88%.

Consider `O=C(CCc1cccc(C2CCNCC2)n1)N1CCCCC1`, for which the cytotoxicity at 10 µM was -4.78%.

`O=C(NCc1cccs1)c1nc2c(o1)CN(C(=O)c1cccnc1)C2`: the cytotoxicity at 10 µM was -6.04%.

As for `O=C(C1CCOCC1)N1CCc2ncc(CN3CCOCC3)n2CC1`, the cytotoxicity at 10 µM was -79.6%.

Regarding `CN(Cc1cncnc1)[C@H]1CN(CC2CC2)[C@@H]2CCCO[C@@H]21`, the cytotoxicity at 10 µM was -9.87%.

As to `CN(C)Cc1nnc2n1CCN(c1cnccn1)CC2`, the cytotoxicity at 10 µM is -10.8%.

Turning to `c1ccc(OC[C@]23COC[C@H]2CN(C2CCOCC2)C3)nc1`, the cytotoxicity at 10 µM is -2.6%.

As for `CN(C)CCN1CCN(Cc2cccc(C#N)c2)Cc2cccnc21`, the cytotoxicity at 10 µM was -1.57%.

For the molecule `CCC1=N[C@@]2(CC[C@@H]3CN(CC(=O)N(C)C)C[C@@H]32)C(=O)N1CC1CC1`, the cytotoxicity at 10 µM was -3.5%.

As to `O=C(NC1CC1)N1Cc2[nH]nc(COc3cccnc3)c2C1`, the cytotoxicity at 10 µM was determined as 4.77%.

With `COCC(=O)NCC1Cn2nnc(-c3ccncc3)c2CO1` (stereo not drawn), the cytotoxicity at 10 µM came to 8.22%.

In the case of `CN1CC(=O)N(c2cccc(F)c2)CC12CCN(CC1CCOCC1)C2` (stereo not drawn), the cytotoxicity at 10 µM amounted to 0.887%.

`CC(C)NC(=O)[C@H]1C[C@@H]2[C@@H](C1)OCCN2Cc1cnn(C)c1`: the cytotoxicity at 10 µM amounted to 5.68%.

For `O=C(CC1CCC2(CC1)CCN(Cc1cccnc1)CC2)N1CC=CC1`, the cytotoxicity at 10 µM is -2.13%.
